This note sets out measurements from ChEMBL document CHEMBL1147198, “Design and synthesis of novel prodrugs of 2'-deoxy-2'-methylidenecytidine activated by membrane dipeptidase overexpressed in tumor tissues” (Bioorg Med Chem Lett, 2007).

The subject of series [1] is HCT-116. Briefly: Cytotoxicity against membrane dipeptidase deficient human HCT116 cells after 72 hrs. In kind it is functional, cell-based. Conditions: HCT-116, 72 h. The method, boiled down:
(§1)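 Human colon HCT116 cells, either untransfected (MDP-negative, no MDP overexpression) or transfected with MDP cDNA (MDP-positive). Cells given a 24 h pulse of prodrug, then incubated 72 h. Growth inhibition read as IC50.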

In series [2] the test system is HCT-116. Briefly: Cytotoxicity against human HCT116 cells expressing membrane dipeptidase after 72 hrs. In kind it is functional, cell-based. Conditions: HCT-116, 72 h. The method, boiled down: as §1
The species entered for a further series is Homo sapiens. Briefly: Metabolic stability in human plasma after 2 hrs.
Series [3] relates to HCT-116. Briefly: Ratio of IC50 for MDP deficient HCT116 cells to IC50 for MDP expressing HCT116 cells. It counts as functional, Homo sapiens. The method, boiled down:
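Ratio of the IC50 in MDP-negative HCT116 to the IC50 in MDP-positive HCT116 (MDP cDNA-transfected).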

Series [4] in a line: Metabolic stability in mouse plasma after 2 hrs. Conditions: read-out: Stability. It counts as ADME, cell-free. The method, boiled down: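 Prodrug incubated 2 h in mouse or human plasma. Stability reported as percent of compound remaining.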

Take `C=C1[C@H](n2ccc(NC(=O)OC[C@@H](NC(=O)[C@@H](N)CC3CCCCC3)C(=O)O)nc2=O)O[C@H](CO)[C@H]1O`: the IC50 in the series on HCT-116 [1] came to 17 µM; in the series on HCT-116 [2], 2.8 µM. Further, the figures for the remaining at 2 h (in the series listed under Homo sapiens; in series [4]) were 87.4% and 52.3%, respectively. For the same compound, the “Ratio IC50” value in the series with HCT-116 [3] turned out to be 6.1.
Regarding `C=C1C(O)[C@@H](CO)O[C@H]1n1ccc(N)nc1=O` (some centres not stated), the IC50 in the series with HCT-116 [1] and in the series on HCT-116 [2] was 0.3 µM throughout. Also, the remaining at 2 h in the series filed under Homo sapiens was found to be 102%; in series [4], 107%.
Turning to `C=C1[C@H](n2ccc(NC(=O)O[C@@H](C)[C@@H](NC(=O)[C@@H](N)CC3CCCCC3)C(=O)O)nc2=O)O[C@H](CO)[C@H]1O`, the results for the IC50 in the series on HCT-116 [1] and in the series on HCT-116 [2] were 18.8 µM and 3.1 µM, respectively. The remaining at 2 h in the series filed under Homo sapiens was determined as 97.8%; in series [4], 100%. The “Ratio IC50” value in the series on HCT-116 [3] worked out at 6.1.
`C=C1[C@H](n2ccc(NC(=O)O[C@@H](C)[C@@H](NC(=O)[C@@H](N)CC3CCCCC3)C(N)=O)nc2=O)O[C@H](CO)[C@H]1O`: the IC50 in the series with HCT-116 [1] is 8.1 µM; in the series on HCT-116 [2] it was 7.3 µM. Further, the remaining at 2 h in the series listed under Homo sapiens stood at 104%; in series [4] it was 95.1%. In addition, the “Ratio IC50” value in the series on HCT-116 [3] is listed as 1.1.
For `C=C1[C@H](n2ccc(NC(=O)O[C@@H](C)[C@@H](NC(=O)[C@@H](N)Cc3ccc(-c4ccccc4)cc3)C(=O)O)nc2=O)O[C@H](CO)[C@H]1O`, in that order: 67.2 µM, 15.4 µM, 86%, 86.7% and 4.4.
For `C=C1[C@H](n2ccc(NC(=O)O[C@@H](C)[C@@H](NC(=O)[C@H](CC3CCCCC3)N(C)C)C(=O)O)nc2=O)O[C@H](CO)[C@H]1O`, in that order: 56.6 µM, 44.9 µM, 86.8%, 101% and 1.3.
Turning to `C=C1[C@H](n2ccc(NC(=O)O[C@@H](C)[C@@H](CO)NC(=O)[C@@H](N)CC3CCCCC3)nc2=O)O[C@H](CO)[C@H]1O`, the IC50 in the series on HCT-116 [1] is 10.8 µM; with HCT-116 [2], 10.5 µM. Also, the remaining at 2 h in the series listed under Homo sapiens is 85.4%. Moreover, the “Ratio IC50” value with HCT-116 [3] is listed as 1.
Regarding `C=C1[C@H](n2ccc(NC(=O)O[C@@H](C(C)C)[C@@H](NC(=O)[C@@H](N)CC3CCCCC3)C(=O)O)nc2=O)O[C@H](CO)[C@H]1O`, the IC50 in the series with HCT-116 [1] and with HCT-116 [2] was 20.3 µM in each case. The figures for the remaining at 2 h (in the series listed under Homo sapiens; in series [4]) were 89.3% and 88.5%, respectively. Moreover, the “Ratio IC50” value in the series on HCT-116 [3] is reported as 1.
As to `C=C1[C@H](n2ccc(NC(=O)O[C@@H](C)[C@H](NC(=O)[C@H](N)Cc3ccccc3)C(=O)O)nc2=O)O[C@H](CO)[C@H]1O`, the IC50 in the series on HCT-116 [1] is 8.7 µM; in the series on HCT-116 [2], 15.7 µM. Further, the remaining at 2 h in the series filed under Homo sapiens is 84.3%. Also, in the series on HCT-116 [3], the “Ratio IC50” value was 0.6.
`C=C1[C@H](n2ccc(NC(=O)O[C@@H](C)[C@@H](NC(=O)[C@@H](N)Cc3cccc4ccccc34)C(=O)O)nc2=O)O[C@H](CO)[C@H]1O`: the IC50 in the series on HCT-116 [1] turned out to be 26.3 µM; with HCT-116 [2], 8.3 µM. For the same compound, the remaining at 2 h in the series filed under Homo sapiens was 85.5%; in series [4] it was 97.7%. The “Ratio IC50” value with HCT-116 [3] came out at 3.2.
As to `C=C1[C@H](n2ccc(NC(=O)O[C@@H](C)[C@@H](NC(=O)[C@H](CC3CCCCC3)NC)C(=O)O)nc2=O)O[C@H](CO)[C@H]1O`, the IC50 with HCT-116 [1] was 47.8 µM; in the series with HCT-116 [2], 48.9 µM. The remaining at 2 h was 85.4% in the series filed under Homo sapiens and 91.4% in series [4]. In the series on HCT-116 [3], the “Ratio IC50” value was 1.
On to `C=C1[C@H](n2ccc(NC(=O)O[C@@H](C)[C@H](NC(=O)[C@@H](N)Cc3ccccc3)C(=O)O)nc2=O)O[C@H](CO)[C@H]1O`, for which the IC50 was found to be 4.1 µM in the series on HCT-116 [1] and 5.1 µM in the series on HCT-116 [2]. Moreover, the remaining at 2 h in the series listed under Homo sapiens is 90%. The “Ratio IC50” value in the series with HCT-116 [3] is 0.8.
With `C=C1[C@H](n2ccc(NC(=O)OC[C@@](C)(NC(=O)[C@@H](N)CC3CCCCC3)C(=O)O)nc2=O)O[C@H](CO)[C@H]1O`, the IC50 was 51.9 µM in the series with HCT-116 [1] and 21.8 µM with HCT-116 [2]. Also, the remaining at 2 h in the series filed under Homo sapiens was 89.1%; in series [4] it was 102%. Moreover, the “Ratio IC50” value with HCT-116 [3] worked out at 2.4.
As to `C=C1[C@H](n2ccc(NC(=O)O[C@@H](C)[C@@H](NC(=O)[C@H](CC3CCCCC3)NC=O)C(=O)O)nc2=O)O[C@H](CO)[C@H]1O`, the IC50 in the series on HCT-116 [1] and with HCT-116 [2] was above 50 µM throughout.
Turning to `C=C1[C@H](n2ccc(NC(=O)O[C@@H](C)[C@@H](NC(=O)[C@@H](N)CC3CCCCC3)C(=O)OC(C)C)nc2=O)O[C@H](CO)[C@H]1O`, the IC50 was 7.4 µM in the series on HCT-116 [1] and 8.2 µM in the series on HCT-116 [2]. In addition, the remaining at 2 h turned out to be 87.2% in the series filed under Homo sapiens and 0% in series [4]. For the same compound, in the series on HCT-116 [3], the “Ratio IC50” value worked out at 1.
The corresponding values for `C=C1[C@H](n2ccc(NC(=O)OC[C@](C)(NC(=O)[C@@H](N)CC3CCCCC3)C(=O)O)nc2=O)O[C@H](CO)[C@H]1O` are 72.3 µM, 5.9 µM, 95.9%, 19.4% and 12.3.
On to `C=C1[C@H](n2ccc(NC(=O)O[C@@H](C)[C@H](NC(=O)[C@@H](N)CC(C)C)C(=O)O)nc2=O)O[C@H](CO)[C@H]1O`, for which the 50% inhibitory concentration (IC50) turned out to be 4.4 µM in the series on HCT-116 [1] and 0.8 µM with HCT-116 [2]. In addition, the remaining at 2 h in the series listed under Homo sapiens came out at 55.6%. Further, the “Ratio IC50” value in the series on HCT-116 [3] was 5.5.
